Among the data in ChEMBL document CHEMBL1131376, “Steroidal and nonsteroidal sulfamates as potent inhibitors of steroid sulfatase” (J Med Chem, 1998) are inhibition values, retold here.

The target in test [1] is T1, Steryl-sulfatase (Homo sapiens) (UniProt P08842).
T1 sequence (whole entry): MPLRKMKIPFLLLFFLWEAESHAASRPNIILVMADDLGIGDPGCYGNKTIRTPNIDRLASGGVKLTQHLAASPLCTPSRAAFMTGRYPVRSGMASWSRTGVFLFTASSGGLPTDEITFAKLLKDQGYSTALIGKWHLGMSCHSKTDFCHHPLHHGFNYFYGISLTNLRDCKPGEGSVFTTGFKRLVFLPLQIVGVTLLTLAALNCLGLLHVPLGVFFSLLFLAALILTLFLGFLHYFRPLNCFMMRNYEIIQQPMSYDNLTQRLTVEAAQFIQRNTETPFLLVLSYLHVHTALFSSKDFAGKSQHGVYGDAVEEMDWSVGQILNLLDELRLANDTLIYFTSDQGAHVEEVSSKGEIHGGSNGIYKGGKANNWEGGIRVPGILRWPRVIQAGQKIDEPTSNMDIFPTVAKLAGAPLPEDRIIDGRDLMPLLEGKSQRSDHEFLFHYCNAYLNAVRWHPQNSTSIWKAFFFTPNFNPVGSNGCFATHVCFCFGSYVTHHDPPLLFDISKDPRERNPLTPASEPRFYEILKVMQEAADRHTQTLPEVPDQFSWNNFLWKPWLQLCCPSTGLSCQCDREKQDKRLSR
The test can be described thus: In vitro inhibition of Estrone Sulfatase in intact MCF-7 breast cancer cells at a concentration of 10 uM. It counts as cell-based. The conditions noted are these: MCF7.

The target of test [2] is T1, Steryl-sulfatase (Homo sapiens). The test can be described thus: In vitro inhibition of Estrone Sulfatase in placental microsomes at a concentration of 10 uM. Particulars: Placenta.
Test [3] shares this target. In words: In vitro inhibition of Estrone Sulfatase in placental microsomes at a concentration of 100 uM. The conditions noted are these: Placenta. The method in brief:
(§1)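 Placental microsomes (100 000 g pellet; 125 µg protein/mL) incubated 30 min with [³H]estrone sulfate (4 × 10⁵ dpm) brought to 20 µM with unlabelled substrate, with or without inhibitor. Product extracted into toluene, with [4-¹⁴C]estrone to correct for procedural losses. % inhibition given as mean ± s.d. of triplicates.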

For test [4] the target is unchanged. In words: In vitro inhibition of Estrone Sulfatase in placental microsomes at a concentration of 50 uM. The conditions noted are these: Placenta. An outline of the steps:
as §1

For test [5] the target is unchanged. The test can be described thus: In vitro inhibition of Estrone Sulfatase in intact MCF-7 breast cancer cells at a concentration of 0.1 uM. The conditions noted are these: MCF7. It counts as cell-based.
The target is the same in test [6]. In words: In vitro inhibition of Estrone Sulfatase in intact MCF-7 breast cancer cells at a concentration of 1.0 uM. It counts as cell-based. The conditions noted are these: MCF7.

Turning to `Cc1cc(=O)oc2ccc(OS(N)(=O)=O)cc12`, the inhibition in test [1] is 39.1%; in test [2], under 10%; in test [3], under 10%; in test [4], under 10%; in test [5], under 10%; in test [6], 17.4%.
Regarding `NS(=O)(=O)Oc1ccc2c(c1)CCCC2`, the inhibition is 78.8% in test [1]; under 10% in test [2]; 12.5% in test [3]; under 10% in test [4]; 51.7% in test [5]; 56.7% in test [6].
As for `NS(=O)(=O)Oc1ccc2c(c1)OC(=O)CC2`, the inhibition was 28.5% in test [1]; under 10% in test [2]; 34.4% in test [3]; 15% in test [4]; 12% in test [5]; 30.2% in test [6].
On to `NS(=O)(=O)Oc1ccc2c(c1)C(=O)CCC2`, for which the inhibition in test [1] was 93.5%; in test [2] it was 12.3%; in test [3], 27%; in test [4], 16.5%; in test [5] it was 10.4%; in test [6], 47.8%.
As to `NS(=O)(=O)Oc1ccc2c(c1)CCC2=O`, the inhibition in test [1] was 71.3%; in test [2], 19.6%; in test [3], 50.3%; in test [4] it was 37.7%; in test [5], 13.5%; in test [6] it was 22.6%.
Turning to `Cc1c(C)c2ccc(OS(N)(=O)=O)cc2oc1=O`, the inhibition was determined as 96.9% in test [2], 99.2% in test [3] and 98.8% in test [4].
Turning to `COc1cc2ccc(=O)oc2cc1OS(N)(=O)=O`, the inhibition was 72.1% in test [1]; under 10% in test [2]; 69.9% in test [3]; 42.9% in test [4]; 33.8% in test [5]; 34.1% in test [6].
With `NS(=O)(=O)Oc1ccc2c(c1)CCC=C2`, the inhibition in test [1] is 76.2%; in test [2], under 10%; in test [3], 34.5%; in test [4], 33.2%; in test [5] it was 49%; in test [6], 60.6%.
As to `NS(=O)(=O)Oc1cccc2c1CCC2=O`, the inhibition in test [1] was 74.1%; in test [2], under 10%; in test [3] it was under 10%; in test [4], under 10%; in test [5] it was under 10%; in test [6] it was 15.5%.
For `Cc1cc(=O)oc2cc(OS(N)(=O)=O)c(OS(N)(=O)=O)cc12`, the inhibition was 31.2% in test [1]; under 10% in test [2]; under 10% in test [3]; under 10% in test [4]; under 10% in test [5]; under 10% in test [6].
Take `Cc1c(C)c2ccc(OS(N)(=O)=O)c(C)c2oc1=O`: the inhibition came to 75.1% in test [1]; 17.4% in test [2]; 12.5% in test [3]; 11.5% in test [4]; 9.3% in test [5]; 46.4% in test [6].
Turning to `NS(=O)(=O)Oc1ccc2c(c1)OCC=C2`, the inhibition is 99.3% in test [1]; 19.9% in test [2]; 47.2% in test [3]; 36.9% in test [4]; 11.4% in test [5]; 68.2% in test [6].
Turning to `CC1CC(=O)Oc2cc(OS(N)(=O)=O)ccc21` (centres undefined), the inhibition in test [1] is 32.3%; in test [2] it was 53.4%; in test [3], 82.1%; in test [4] it was 70.6%; in test [5], under 10%; in test [6], under 10%.
As to `NS(=O)(=O)Oc1ccc2c(c1)C(=O)CC2`, the inhibition was 99% in test [1]; under 10% in test [2]; under 10% in test [3]; under 10% in test [4]; 33% in test [5]; 91% in test [6].
For `NS(=O)(=O)Oc1ccc2c(C(F)(F)F)cc(=O)oc2c1`, the inhibition in test [1] came out at 71.5%; in test [2], 79.4%; in test [3], 96.3%; in test [4], 94.3%; in test [5], 9.9%; in test [6], 28.3%.
For `NS(=O)(=O)Oc1ccc2c(c1)CCCC2=O`, the inhibition in test [1] was 78.1%; in test [2] it was 16.1%; in test [3], 56.1%; in test [4], 54.3%; in test [5], under 10%; in test [6], 11.7%.
As for `Cc1cc(=O)oc2cc(O)c(OS(N)(=O)=O)cc12`, the inhibition in test [1], in test [2], in test [3], in test [4], in test [5] and in test [6] was under 10% throughout.
On to `NS(=O)(=O)Oc1ccc2ccc(=O)oc2c1`, for which the inhibition in test [1] came out at 90.4%; in test [2], 78.2%; in test [3], 94.4%; in test [4] it was 91.9%; in test [5] it was 23.9%; in test [6], 66%.
With `Cc1cc(=O)oc2cc(OS(N)(=O)=O)ccc12`, the inhibition was 99% in test [3], 97.8% in test [4], 42.9% in test [5] and 85.6% in test [6].

One may read the inhibition as the percentage by which the read-out fell short of the control. A low value points to little suppression.
